pEC50, pIC50: −log10 of the molar value. The source made the active and inactive calls. The rule behind the calls is not given here.
The compounds below were run on Isocitrate dehydrogenase [NADP] cytoplasmic (Homo sapiens), O75874 [R132H] (assay: (§1) Inhibition of IDH1-R132H mutant (unknown origin) expressed in human HA1EM cells assessed as suppression of R-2HG secretion measured after 72 hrs by LC-MS/MS analysis).
Type: cell-based
Outline: (§2)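 HA1E-M cells (HEK-293 derivative) engineered to overexpress IDH1-R132H and release R-2HG into growth media. Compound treatment for 72 h, then R-2HG in conditioned media measured by LC-MS. Values normalized to DMSO-treated controls; EC50 from three independent experiments, each run in triplicate.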

Chain of Isocitrate dehydrogenase [NADP] cytoplasmic (Homo sapiens), O75874 [R132H] (O75874 whole entry R132H): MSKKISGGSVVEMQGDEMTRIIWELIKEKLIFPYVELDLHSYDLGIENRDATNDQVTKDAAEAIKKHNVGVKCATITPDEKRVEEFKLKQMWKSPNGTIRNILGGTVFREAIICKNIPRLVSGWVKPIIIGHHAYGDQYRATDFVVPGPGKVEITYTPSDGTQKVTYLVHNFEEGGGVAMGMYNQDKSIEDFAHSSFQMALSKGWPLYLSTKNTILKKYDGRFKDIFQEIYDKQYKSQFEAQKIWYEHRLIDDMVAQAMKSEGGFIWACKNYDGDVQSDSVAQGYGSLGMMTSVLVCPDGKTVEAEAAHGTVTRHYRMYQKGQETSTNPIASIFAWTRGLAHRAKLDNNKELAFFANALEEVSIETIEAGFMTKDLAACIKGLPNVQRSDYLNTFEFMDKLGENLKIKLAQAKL

Row | inhibition | Compound
1 | Dose-dependent effect | Cc1ccccc1C(C(=O)NC1CCCCC1)N(C(=O)Cn1ccnc1C)c1cccc(F)c1 (stereo not given)

These compounds were tested against T1, Isocitrate dehydrogenase [NADP] cytoplasmic (Homo sapiens, UniProt O75874, R132H) (assay: as §1).
Type: cell-based
Outline: as §2
Target sequence in this assay (O75874 whole entry R132H): as above

Row | pEC50 | Compound
2 | 7.22 | Cc1ccccc1C(C(=O)NC1CCCCC1)N(C(=O)Cn1ccnc1C)c1cccc(F)c1 (stereo not given)

These compounds were tested on Isocitrate dehydrogenase [NADP] cytoplasmic (Homo sapiens), O75874 [R132H] (assay: Inhibition of human C-terminal His8-tagged IDH1-R132H mutant expressed in Escherichia coli Rosetta assessed as inhibition of ketoreductase activity by measuring NADPH consumption preincubated for 10 mins followed by addition of NADPH and alpha-KG as substrate by fluorescence method).
Outline: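 Purified IDH1-R132H incubated with α-KG and NADPH; direct kinetic read of falling NADPH fluorescence, run in dose. Enzyme concentration kept below that of the screening assays so inhibitor stays far above enzyme. IC50 values are geometric means of at least three independent experiments.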

Row | inhibition | Compound
3 | Active | Cc1ccccc1C(C(=O)NC1CCCCC1)N(C(=O)Cn1ccnc1C)c1cccc(F)c1 (stereo not given)

Each compound was assayed against T1, Isocitrate dehydrogenase [NADP] cytoplasmic (assay: Inhibition of human C-terminal His8-tagged IDH1-R132H mutant expressed in Escherichia coli Rosetta assessed as inhibition of ketoreductase activity by measuring NADPH consumption preincubated for 60 mins followed by addition of alpha-KG as substrate measured after 50 mins in presence of NADPH and Mg2+ by resazurin based diaphorase-coupled fluorescence assay).
Outline: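 IDH1-R132H–Mg2+ ketoreductase assay reading NADPH consumption through a diaphorase-coupled fluorescence reaction. Buffer contained 0.01% Tween 20 against aggregation. Primary screen at 15 μM in duplicate, with positives set at ≥60% inhibition in both replicates. Retests were in 8-point dose.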
Target sequence in this assay (O75874 2-414 R132H limits assumed): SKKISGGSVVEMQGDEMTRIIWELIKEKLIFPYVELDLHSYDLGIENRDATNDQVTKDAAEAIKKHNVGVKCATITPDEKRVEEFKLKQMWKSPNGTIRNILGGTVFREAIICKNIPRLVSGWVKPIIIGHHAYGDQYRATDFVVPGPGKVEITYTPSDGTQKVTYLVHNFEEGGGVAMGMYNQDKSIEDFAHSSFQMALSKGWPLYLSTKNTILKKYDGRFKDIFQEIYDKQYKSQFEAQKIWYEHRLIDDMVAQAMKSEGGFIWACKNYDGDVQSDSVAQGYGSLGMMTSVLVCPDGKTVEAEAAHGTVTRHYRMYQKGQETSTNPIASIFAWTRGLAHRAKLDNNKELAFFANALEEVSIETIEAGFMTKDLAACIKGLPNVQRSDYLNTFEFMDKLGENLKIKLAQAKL

Row | pIC50 | Compound
4 | 7.25 | C[C@@H]1CN([C@@H](C)CO)S(=O)(=O)c2ccc(C#Cc3ccc(Cl)cc3)cc2O[C@H]1CN(C)C(=O)NC1CCCCC1
5 | 6.26 | CCCNC(=O)N(C)C[C@@H]1Oc2cc(C#Cc3cccc(F)c3)ccc2S(=O)(=O)N([C@@H](C)CO)C[C@H]1C
6 | 6.85 | C[C@@H]1CN([C@@H](C)CO)S(=O)(=O)c2ccc(C#Cc3cccnc3)cc2O[C@H]1CN(C)C(=O)NC1CCCCC1
7 | < 4.70 | C[C@@H]1CN([C@@H](C)CO)S(=O)(=O)c2ccc(C#CBr)cc2O[C@H]1CN(C)C(=O)NC1CCCCC1
8 | 7.22 | C[C@@H]1CN([C@@H](C)CO)S(=O)(=O)c2ccc(C#Cc3cccc(Cl)c3)cc2O[C@H]1CN(C)C(=O)NC1CCCCC1
9 | 7.05 | C[C@@H]1CN([C@@H](C)CO)S(=O)(=O)c2ccc(C#CC3CCCCC3)cc2O[C@H]1CN(C)C(=O)NC1CCCCC1
10 | < 4.70 | C[C@H](CO)N1C[C@H](C)[C@H](CN(C)C(=O)NC2CCCCC2)Oc2cc(C#Cc3cccc(F)c3)ccc2S1(=O)=O
11 | 4.72 | C[C@@H]1CN([C@@H](C)CO)S(=O)(=O)c2ccc(C#Cc3cccc(F)c3)cc2O[C@H]1CN(C)C(=O)c1ccno1
12 | 5.41 | C[C@@H]1CN([C@@H](C)CO)S(=O)(=O)c2ccc(C#Cc3cccc(F)c3)cc2O[C@@H]1CN(C)C(=O)NC1CCCCC1
13 | 5.77 | C[C@H](CO)N1C[C@H](C)[C@@H](CN(C)C(=O)NC2CCCCC2)Oc2cc(C#Cc3cccc(F)c3)ccc2S1(=O)=O
14 | 7.04 | C[C@@H]1CN([C@@H](C)CO)S(=O)(=O)c2ccc(C#Cc3ccccc3F)cc2O[C@H]1CN(C)C(=O)NC1CCCCC1
15 | 4.96 | Cc1noc(C)c1NC(=O)N(C)C[C@@H]1Oc2cc(C#Cc3cccc(F)c3)ccc2S(=O)(=O)N([C@@H](C)CO)C[C@H]1C
16 | 6.00 | C[C@@H]1CN([C@@H](C)CO)S(=O)(=O)c2ccc(C#Cc3cccc(F)c3)cc2O[C@H]1CN(C)C(=O)NC1CC1
17 | 5.24 | C[C@@H]1CN([C@@H](C)CO)S(=O)(=O)c2ccc(C#Cc3cccc(F)c3)cc2O[C@H]1CN(C)C(=O)N(C)C1CCCCC1
18 | 5.85 | CCNC(=O)N(C)C[C@@H]1Oc2cc(C#Cc3cccc(F)c3)ccc2S(=O)(=O)N([C@@H](C)CO)C[C@H]1C
19 | 6.00 | C[C@H]1CN([C@@H](C)CO)S(=O)(=O)c2ccc(C#Cc3cccc(F)c3)cc2O[C@@H]1CN(C)C(=O)NC1CCCCC1
20 | 6.80 | C[C@@H]1CN([C@@H](C)CO)S(=O)(=O)c2ccc(C#Cc3cccnc3)cc2O[C@H]1CN(C)C(=S)NC1CCCCC1
21 | 6.80 | C[C@@H]1CN([C@@H](C)CO)S(=O)(=O)c2ccc(C#Cc3cccc(F)c3)cc2O[C@H]1CN(C)C(=O)NCC1CCCCC1
22 | 7.55 | C[C@@H]1CN([C@@H](C)CO)S(=O)(=O)c2ccc(C#Cc3ccc(F)c(F)c3)cc2O[C@H]1CN(C)C(=O)NC1CCCCC1
23 | 5.51 | C[C@@H]1CN([C@@H](C)CO)S(=O)(=O)c2ccc(C#Cc3cccc(F)c3)cc2O[C@H]1CN(C)C(=O)Nc1ccccc1
24 | 7.02 | COc1ccc(OC[C@H](C)N2C[C@@H](C)[C@H](CN(C)C(=O)NC3CCCCC3)Oc3cc(C#Cc4cccnc4)ccc3S2(=O)=O)cc1

Row | pIC50 | Compound
25 | 7.12 | C[C@@H]1CN([C@@H](C)CO)S(=O)(=O)c2ccc(C#Cc3ccccc3)cc2O[C@H]1CN(C)C(=O)NC1CCCCC1
26 | 6.44 | C[C@@H]1CN([C@@H](C)CO)S(=O)(=O)c2ccc(C#Cc3cccc(F)c3)cc2O[C@H]1CN(C)C(=O)CC1CCCCC1
27 | 5.20 | C[C@H]1CN([C@@H](C)CO)S(=O)(=O)c2ccc(C#Cc3cccc(F)c3)cc2O[C@H]1CN(C)C(=O)NC1CCCCC1
28 | 6.59 | C[C@@H]1CN([C@@H](C)CO)S(=O)(=O)c2ccc(C#Cc3ccc(F)cn3)cc2O[C@H]1CN(C)C(=O)NC1CCCCC1
29 | 6.85 | C[C@@H]1CN([C@@H](C)CO)S(=O)(=O)c2ccc(C#C[Si](C)(C)C)cc2O[C@H]1CN(C)C(=O)NC1CCCCC1
30 | 5.10 | C[C@@H]1CN([C@@H](C)CO)S(=O)(=O)c2ccc(C#Cc3cccc(F)c3)cc2O[C@H]1CN(C)C(=O)C1CCOCC1
31 | 5.80 | C[C@@H]1CN([C@@H](C)CO)S(=O)(=O)c2ccc(C#Cc3cncn3C)cc2O[C@H]1CN(C)C(=O)NC1CCCCC1
32 | 7.04 | COc1ccc(C#Cc2ccc3c(c2)O[C@@H](CN(C)C(=O)NC2CCCCC2)[C@H](C)CN([C@@H](C)CO)S3(=O)=O)cc1
33 | 5.04 | C[C@@H]1CN([C@@H](C)CO)S(=O)(=O)c2ccc(C#Cc3cccnc3)cc2O[C@H]1CCC(=O)NC1CCCCC1
34 | 6.49 | C[C@@H]1CN([C@@H](C)CO)S(=O)(=O)c2ccc(C#Cc3cncnc3)cc2O[C@H]1CN(C)C(=O)NC1CCCCC1
35 | 6.22 | C[C@@H]1CN([C@H](C)CO)S(=O)(=O)c2ccc(C#Cc3cccc(F)c3)cc2O[C@H]1CN(C)C(=O)NC1CCCCC1
36 | 5.13 | C[C@@H]1CN([C@@H](C)CO)S(=O)(=O)c2ccc(C#Cc3cccc(F)c3)cc2O[C@H]1CN(C)CCC1CCNCC1
37 | 5.80 | C[C@@H]1CN([C@@H](C)CO)S(=O)(=O)c2ccc(C#Cc3cccc(F)c3)cc2O[C@H]1CN(C)C(=O)OC(C)(C)C
38 | 7.10 | C[C@@H]1CN([C@@H](C)CO)S(=O)(=O)c2ccc(C#Cc3cccc(F)c3)cc2O[C@H]1CN(C)C(=O)NC1CCCC1
39 | 6.36 | C[C@@H]1CN([C@@H](C)CO)S(=O)(=O)c2ccc(C#Cc3cccc(F)c3)cc2O[C@H]1CN(C)C(=O)C1CCCCC1
40 | 6.72 | C[C@@H]1CN([C@@H](C)CO)S(=O)(=O)c2ccc(/C=C/c3ccccc3)cc2O[C@H]1CN(C)C(=O)NC1CCCCC1
41 | 7.49 | C[C@@H]1CN([C@@H](C)CN(C)C)S(=O)(=O)c2ccc(C#Cc3ccc(F)cc3)cc2O[C@H]1CN(C)C(=O)NC1CCCCC1
42 | 5.28 | C[C@@H]1CN([C@H](C)CO)S(=O)(=O)c2ccc(C#Cc3cccc(F)c3)cc2O[C@@H]1CN(C)C(=O)NC1CCCCC1
43 | 7.43 | C[C@@H]1CN([C@@H](C)CO)S(=O)(=O)c2ccc(C#Cc3ccc(F)cc3)cc2O[C@H]1CN(C)C(=O)NC1CCCCC1
44 | 5.19 | C[C@@H]1CN([C@@H](C)CO)S(=O)(=O)c2ccc(-c3cccnc3)cc2O[C@H]1CN(C)C(=O)NC1CCCCC1
45 | 5.11 | C#Cc1ccc2c(c1)O[C@@H](CN(C)C(=O)NC1CCCCC1)[C@H](C)CN([C@@H](C)CO)S2(=O)=O

— ChEMBL document CHEMBL3862029, “Discovery of 8-Membered Ring Sulfonamides as Inhibitors of Oncogenic Mutant Isocitrate Dehydrogenase 1” (ACS Med Chem Lett, 2016)
